# According to ChEMBL document CHEMBL3352355, “Synthesis of novel polysubstituted (2SR,4RS)-2-heteroaryltetrahydro-1,4-epoxy-1-benzazepines and cis-2-heteroaryl-4-hydroxytetrahydro-1H-1-benzazepines as antiparasitic agents” (Eur J Med Chem, 2014):
# Test system: Trypanosoma cruzi
# Assay: Antiparasitic activity against epimastigote stage of Trypanosoma cruzi infected in Vero cells assessed as parasite growth inhibition […] by hemocytometery
# Format: functional, organism-based
# Conditions: not given
# Summary of the method: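 Exponential-phase T. cruzi Sylvio X10 epimastigotes (LIT medium with hiFCS) or L. (L.) infantum MHOM/BR/74/PP75 promastigotes (RPMI 1640, hemin, HEPES, 10% hiFCS) were exposed to threefold serial dilutions (0.3–300 µg/mL) for 72 h at 28 °C. Viable parasites were counted by hemocytometer with 0.25% eosin yellow. IC50 came from sigmoidal regression, given as mean ± SD.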
row,Compound,IC50
1,Cc1ccc([C@@H]2C[C@H]3Cc4cc(OC(F)(F)F)ccc4N2O3)s1 (racemic),43.9 µM
2,Clc1ccc2c(c1)C[C@@H]1C[C@@H](c3ccco3)N2O1 (racemic),53.1 µM
3,O[C@@H]1Cc2cc(OC(F)(F)F)ccc2N[C@H](c2ccoc2)C1 (relative stereo),602 µM
4,Cc1ccc([C@@H]2C[C@H](O)Cc3cc(Cl)ccc3N2)s1 (relative stereo),14.6 µM
5,O[C@@H]1Cc2cc(F)ccc2N[C@H](c2cccs2)C1 (relative stereo),764 µM
6,Clc1ccc2c(c1)C[C@@H]1C[C@@H](c3cccs3)N2O1 (racemic),25.4 µM
7,O=[N+]([O-])c1ccc([C@@H]2C[C@H]3Cc4ccccc4N2O3)o1 (racemic),53 µM
8,Cc1ccc([C@@H]2C[C@H]3Cc4cc(F)ccc4N2O3)o1 (racemic),192 µM
9,FC(F)(F)Oc1ccc2c(c1)C[C@@H]1C[C@@H](c3ccoc3)N2O1 (racemic),192 µM
10,Cc1ccsc1[C@@H]1C[C@H](O)Cc2ccccc2N1 (relative stereo),143 µM
11,CC1CS(=O)(=O)CCN1/N=C/c1ccc([N+](=O)[O-])o1 (centres undefined) [NIFURTIMOX],4 µM

# Test system: Trypanosoma cruzi
# Assay: Antiparasitic activity against amastigote stage of Trypanosoma cruzi infected in Vero cells assessed as parasite growth inhibition after 24 hrs by hemocytometery
# Format: functional, organism-based
# Conditions: Trypanosoma cruzi, Vero, 24 h; read-out: IC50
# Summary of the method: (§1)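 Host cells were Vero for T. cruzi (infected with tissue-derived trypomastigotes) and THP-1 (PMA-transformed, 10 ng/mL) for L. (L.) infantum (infected with late-phase promastigotes), at 1:10 cell:parasite for 24 h. Serial dilutions were given as two doses, the second on day 3 with a medium change. Read-out was % infected cells on methanol-fixed, Giemsa-stained slides (300 cells). IC50 came from sigmoidal regression; experiments in duplicate, concentrations in triplicate.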
row,Compound,IC50
1,Cc1ccc([C@@H]2C[C@H]3Cc4cc(OC(F)(F)F)ccc4N2O3)s1 (racemic),> 293 µM
2,O[C@@H]1Cc2cc(OC(F)(F)F)ccc2N[C@H](c2ccoc2)C1 (relative stereo),> 106 µM
3,Cc1ccc([C@@H]2C[C@H](O)Cc3cc(Cl)ccc3N2)s1 (relative stereo),> 114 µM
4,O[C@@H]1Cc2cc(F)ccc2N[C@H](c2cccs2)C1 (relative stereo),> 380 µM
5,Clc1ccc2c(c1)C[C@@H]1C[C@@H](c3cccs3)N2O1 (racemic),> 120 µM
6,O=[N+]([O-])c1ccc([C@@H]2C[C@H]3Cc4ccccc4N2O3)o1 (racemic),> 122 µM
7,Cc1ccc([C@@H]2C[C@H]3Cc4cc(F)ccc4N2O3)o1 (racemic),> 386 µM
8,FC(F)(F)Oc1ccc2c(c1)C[C@@H]1C[C@@H](c3ccoc3)N2O1 (racemic),> 107 µM
9,Cc1ccsc1[C@@H]1C[C@H](O)Cc2ccccc2N1 (relative stereo),> 128 µM
10,CC1CS(=O)(=O)CCN1/N=C/c1ccc([N+](=O)[O-])o1 (centres undefined) [NIFURTIMOX],1.6 µM

# Test system: not listed separately
# Assay: Selectivity index, ratio of CC50 for human THP1 cells to IC50 for promastigote stage of Leishmania infantum
# Format: functional, THP-1
# Conditions: not given
# Summary of the method: (§2)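 Selectivity index was calculated as CC50 in Vero (T. cruzi) or THP-1 (L. infantum) cells divided by parasite IC50. Both values came from 72 h mammalian-cell MTT assays and the parasite assays; SI ≥ 3 was defined as parasite-selective.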
row,Compound,Selectivity Index
1,Cc1ccc([C@@H]2C[C@H]3Cc4cc(OC(F)(F)F)ccc4N2O3)s1 (racemic),26.8
2,Clc1ccc2c(c1)C[C@@H]1C[C@@H](c3ccco3)N2O1 (racemic),>24.3
3,O[C@@H]1Cc2cc(OC(F)(F)F)ccc2N[C@H](c2ccoc2)C1 (relative stereo),10.7
4,Cc1ccc([C@@H]2C[C@H](O)Cc3cc(Cl)ccc3N2)s1 (relative stereo),>31.8
5,O[C@@H]1Cc2cc(F)ccc2N[C@H](c2cccs2)C1 (relative stereo),1.6
6,Clc1ccc2c(c1)C[C@@H]1C[C@@H](c3cccs3)N2O1 (racemic),>17.5
7,O=[N+]([O-])c1ccc([C@@H]2C[C@H]3Cc4ccccc4N2O3)o1 (racemic),2.2
8,Cc1ccc([C@@H]2C[C@H]3Cc4cc(F)ccc4N2O3)o1 (racemic),3.3
9,FC(F)(F)Oc1ccc2c(c1)C[C@@H]1C[C@@H](c3ccoc3)N2O1 (racemic),>76.6
10,Cc1ccsc1[C@@H]1C[C@H](O)Cc2ccccc2N1 (relative stereo),3.7

# Test system: not listed separately
# Assay: Cytotoxicity against human THP1 cells
# Format: cell-based
# Conditions: THP-1 cells
# Summary of the method: (§3)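 Vero monolayers or THP-1 cells (made adherent with 10 ng/mL PMA), in RPMI 1640 with 10% hiFCS, were exposed to compound (0.3–300 µg/mL) for 72 h at 37 °C, 5% CO2. Viability was measured by MTT, with formazan dissolved in DMSO and read at 580 nm. % cytotoxicity was calculated against untreated cells; CC50 came from sigmoidal regression, given as mean ± SD.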
row,Compound,CC50
1,Cc1ccc([C@@H]2C[C@H]3Cc4cc(OC(F)(F)F)ccc4N2O3)s1 (racemic),282 µM
2,Clc1ccc2c(c1)C[C@@H]1C[C@@H](c3ccco3)N2O1 (racemic),> 1150 µM
3,O[C@@H]1Cc2cc(OC(F)(F)F)ccc2N[C@H](c2ccoc2)C1 (relative stereo),460 µM
4,Cc1ccc([C@@H]2C[C@H](O)Cc3cc(Cl)ccc3N2)s1 (relative stereo),> 2050 µM
5,O[C@@H]1Cc2cc(F)ccc2N[C@H](c2cccs2)C1 (relative stereo),190 µM
6,Clc1ccc2c(c1)C[C@@H]1C[C@@H](c3cccs3)N2O1 (racemic),> 361 µM
7,O=[N+]([O-])c1ccc([C@@H]2C[C@H]3Cc4ccccc4N2O3)o1 (racemic),234 µM
8,Cc1ccc([C@@H]2C[C@H]3Cc4cc(F)ccc4N2O3)o1 (racemic),338 µM
9,FC(F)(F)Oc1ccc2c(c1)C[C@@H]1C[C@@H](c3ccoc3)N2O1 (racemic),> 1930 µM
10,Cc1ccsc1[C@@H]1C[C@H](O)Cc2ccccc2N1 (relative stereo),579 µM

# Test system: Leishmania infantum
# Assay: Antiparasitic activity against promastigote stage of Leishmania infantum assessed as parasite growth inhibition after 72 hrs by hemocytometery
# Conditions: not given
row,Compound,IC50
1,Cc1ccc([C@@H]2C[C@H]3Cc4cc(OC(F)(F)F)ccc4N2O3)s1 (racemic),10.5 µM
2,Clc1ccc2c(c1)C[C@@H]1C[C@@H](c3ccco3)N2O1 (racemic),47.3 µM
3,O[C@@H]1Cc2cc(OC(F)(F)F)ccc2N[C@H](c2ccoc2)C1 (relative stereo),43.1 µM
4,Cc1ccc([C@@H]2C[C@H](O)Cc3cc(Cl)ccc3N2)s1 (relative stereo),64.4 µM
5,O[C@@H]1Cc2cc(F)ccc2N[C@H](c2cccs2)C1 (relative stereo),120 µM
6,Clc1ccc2c(c1)C[C@@H]1C[C@@H](c3cccs3)N2O1 (racemic),20.7 µM
7,O=[N+]([O-])c1ccc([C@@H]2C[C@H]3Cc4ccccc4N2O3)o1 (racemic),107 µM
8,Cc1ccc([C@@H]2C[C@H]3Cc4cc(F)ccc4N2O3)o1 (racemic),102 µM
9,FC(F)(F)Oc1ccc2c(c1)C[C@@H]1C[C@@H](c3ccoc3)N2O1 (racemic),25.2 µM
10,Cc1ccsc1[C@@H]1C[C@H](O)Cc2ccccc2N1 (relative stereo),156 µM

# Test system: not listed separately
# Assay: Selectivity index, ratio of CC50 for African green monkey Vero cells to IC50 for amastigote stage of Trypanosoma cruzi
# Format: functional
# Conditions: not given
# Summary of the method: as §2
row,Compound,Selectivity Index
1,CC1CS(=O)(=O)CCN1/N=C/c1ccc([N+](=O)[O-])o1 (centres undefined) [NIFURTIMOX],43

# Test system: Leishmania infantum
# Assay: Antiparasitic activity against amastigote stage of Leishmania infantum infected in THP1 cells assessed as parasite growth inhibition after 24 hrs by hemocytometery
# Format: functional, organism-based, THP-1
# Conditions: Leishmania infantum, THP-1, 24 h; read-out: IC50
# Summary of the method: as §1
row,Compound,IC50
1,Cc1ccc([C@@H]2C[C@H]3Cc4cc(OC(F)(F)F)ccc4N2O3)s1 (racemic),> 293 µM
2,Clc1ccc2c(c1)C[C@@H]1C[C@@H](c3ccco3)N2O1 (racemic),> 128 µM
3,O[C@@H]1Cc2cc(OC(F)(F)F)ccc2N[C@H](c2ccoc2)C1 (relative stereo),> 106 µM
4,Cc1ccc([C@@H]2C[C@H](O)Cc3cc(Cl)ccc3N2)s1 (relative stereo),> 341 µM
5,O[C@@H]1Cc2cc(F)ccc2N[C@H](c2cccs2)C1 (relative stereo),> 380 µM
6,Clc1ccc2c(c1)C[C@@H]1C[C@@H](c3cccs3)N2O1 (racemic),> 120 µM
7,O=[N+]([O-])c1ccc([C@@H]2C[C@H]3Cc4ccccc4N2O3)o1 (racemic),> 368 µM
8,Cc1ccc([C@@H]2C[C@H]3Cc4cc(F)ccc4N2O3)o1 (racemic),> 128 µM
9,FC(F)(F)Oc1ccc2c(c1)C[C@@H]1C[C@@H](c3ccoc3)N2O1 (racemic),> 322 µM
10,Cc1ccsc1[C@@H]1C[C@H](O)Cc2ccccc2N1 (relative stereo),> 128 µM

# Test system: not listed separately
# Assay: Cytotoxicity against African green monkey Vero cells
# Format: cell-based
# Conditions: chlorocebus sabaeus
# Summary of the method: as §3
row,Compound,CC50
1,Cc1ccc([C@@H]2C[C@H]3Cc4cc(OC(F)(F)F)ccc4N2O3)s1 (racemic),170 µM
2,Clc1ccc2c(c1)C[C@@H]1C[C@@H](c3ccco3)N2O1 (racemic),353 µM
3,O[C@@H]1Cc2cc(OC(F)(F)F)ccc2N[C@H](c2ccoc2)C1 (relative stereo),95.4 µM
4,Cc1ccc([C@@H]2C[C@H](O)Cc3cc(Cl)ccc3N2)s1 (relative stereo),154 µM
5,O[C@@H]1Cc2cc(F)ccc2N[C@H](c2cccs2)C1 (relative stereo),218 µM
6,Clc1ccc2c(c1)C[C@@H]1C[C@@H](c3cccs3)N2O1 (racemic),> 361 µM
7,O=[N+]([O-])c1ccc([C@@H]2C[C@H]3Cc4ccccc4N2O3)o1 (racemic),51.4 µM
8,Cc1ccc([C@@H]2C[C@H]3Cc4cc(F)ccc4N2O3)o1 (racemic),1080 µM
9,FC(F)(F)Oc1ccc2c(c1)C[C@@H]1C[C@@H](c3ccoc3)N2O1 (racemic),180 µM
10,Cc1ccsc1[C@@H]1C[C@H](O)Cc2ccccc2N1 (relative stereo),616 µM
11,CC1CS(=O)(=O)CCN1/N=C/c1ccc([N+](=O)[O-])o1 (centres undefined) [NIFURTIMOX],67.5 µM

# Test system: not listed separately
# Assay: Selectivity index, ratio of CC50 for African green monkey Vero cells to IC50 for epimastigote stage of Trypanosoma cruzi
# Format: functional
# Conditions: not given
# Summary of the method: as §2
row,Compound,Selectivity Index
1,Cc1ccc([C@@H]2C[C@H]3Cc4cc(OC(F)(F)F)ccc4N2O3)s1 (racemic),3.9
2,Clc1ccc2c(c1)C[C@@H]1C[C@@H](c3ccco3)N2O1 (racemic),6.7
3,O[C@@H]1Cc2cc(OC(F)(F)F)ccc2N[C@H](c2ccoc2)C1 (relative stereo),0.2
4,Cc1ccc([C@@H]2C[C@H](O)Cc3cc(Cl)ccc3N2)s1 (relative stereo),10.5
5,O[C@@H]1Cc2cc(F)ccc2N[C@H](c2cccs2)C1 (relative stereo),0.3
6,Clc1ccc2c(c1)C[C@@H]1C[C@@H](c3cccs3)N2O1 (racemic),>14.2
7,O=[N+]([O-])c1ccc([C@@H]2C[C@H]3Cc4ccccc4N2O3)o1 (racemic),1
8,Cc1ccc([C@@H]2C[C@H]3Cc4cc(F)ccc4N2O3)o1 (racemic),5.6
9,FC(F)(F)Oc1ccc2c(c1)C[C@@H]1C[C@@H](c3ccoc3)N2O1 (racemic),0.9
10,Cc1ccsc1[C@@H]1C[C@H](O)Cc2ccccc2N1 (relative stereo),4.3
11,CC1CS(=O)(=O)CCN1/N=C/c1ccc([N+](=O)[O-])o1 (centres undefined) [NIFURTIMOX],17
